Laboratory results taken from ChEMBL document CHEMBL1817547, “Design, synthesis, and biological evaluation of curcumin analogues as multifunctional agents for the treatment of Alzheimer's disease” (Bioorg Med Chem, 2011).
Active and inactive are the calls of the source. No cut-off for these calls is given here.

test system: not listed separately; experiment: Inhibition of amyloid beta (1 to 42) aggregation assessed as decrease of beta-sheet structure formation at 10 uM after 32 hrs by CD spectroscopy assay
Method in brief: (§1)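 Aβ1–42 (20 µM) incubated at 37 °C with or without 10 µM compound in 10 mM sodium phosphate pH 7.4. At 0, 6, 12 and 32 h, far-UV CD spectra recorded at 25 °C from 190 to 260 nm in a 1 mm quartz cell (bandwidth 0.5 nm, scan 10 nm/min).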

Compound | inhibition
CN1CCN(c2ccc(/C=C3\CNC/C(=C\c4ccc(N5CCN(C)CC5)cc4)C3=O)cc2)CC1 | Active

test system: SH-SY5Y; experiment: Antioxidant activity in human SH-SY5Y cells assessed as decrease of tert-butyl hydroperoxide-induced ROS production at 2.5 uM after 24 hrs using DCFH-DA by fluorescence assay; assay type: functional, cell-based
Method in brief: (§2)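 SH-SY5Y grown in DMEM with 10% supplement at 37 °C, 5% CO2, seeded 3 × 10^4 cells/well. After 24 h, compounds were added (2.5 µM; reference antioxidants at 20 µM). Cells were loaded with 5 µM DCFH-DA in PBS for 30 min at 37 °C, washed, then exposed to 0.1 mM t-BuOOH for 30 min. Fluorescence read at ex 485/em 535 nm, expressed as % of untreated control.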

Compound | Activity
CN1CCN(c2ccc(/C=C3\CCC/C(=C\c4ccc(N5CCN(C)CC5)cc4)C3=O)cc2)CC1 | Active
CN1CCN(c2ccc(/C=C3\CNC/C(=C\c4ccc(N5CCN(C)CC5)cc4)C3=O)cc2)CC1 | Active
CN1CCN(c2ccc(/C=C/C(=O)/C=C/c3ccc(N4CCN(C)CC4)cc3)cc2)CC1 | Active
CN1CCN(c2ccc(/C=C3\CC/C(=C\c4ccc(N5CCN(C)CC5)cc4)C3=O)cc2)CC1 | Active

test system: not listed separately; experiment: Metal chelating activity of the compound assessed as formation of copper complex at 20 uM by molar ratio method; assay type: functional
Method in brief: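 Molar ratio method: compound solutions titrated with increasing CuSO4 or FeSO4; spectra obtained by subtracting CuSO4 and compound at matching concentrations, monitoring the band at 493 nm.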

Compound | Activity
CN1CCN(c2ccc(/C=C3\CNC/C(=C\c4ccc(N5CCN(C)CC5)cc4)C3=O)cc2)CC1 | Active

test system: not listed separately; experiment: Inhibition of amyloid beta (1 to 42) fibril formation assessed as less thin and short fibrils at 20 to 40 uM after 12 hrs by transmission electron microscopic analysis
Method in brief: (§3)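 Aβ1–42 (40 µM) aggregated with or without 20 µM compound and sampled at 0, 12 and 32 h. Samples applied to grids, washed with water, negatively stained for 1 min with 2% uranyl acetate, blotted and examined by transmission EM.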

Compound | inhibition
CN1CCN(c2ccc(/C=C3\CNC/C(=C\c4ccc(N5CCN(C)CC5)cc4)C3=O)cc2)CC1 | Active

test system: SH-SY5Y; experiment: Antioxidant activity in human SH-SY5Y cells assessed as decrease of tert-butyl hydroperoxide-induced ROS production at 20 uM after 24 hrs using DCFH-DA by fluorescence assay; assay type: functional, cell-based; method in brief: as §2

Compound | Activity
COc1cc(/C=C/C(=O)CC(=O)/C=C/c2ccc(O)c(OC)c2)ccc1O [CURCUMIN] | Active
Cc1c(C)c2c(c(C)c1O)CCC(C)(C(=O)O)O2 (configuration not stated) | Active
CC(=O)N[C@@H](CS)C(=O)O | inactive

test system: not listed separately; experiment: Inhibition of amyloid beta (1 to 42) aggregation assessed as stabilization of […] structure at 10 uM after 32 hrs by CD spectroscopy assay; method in brief: as §1

Compound | inhibition
CN1CCN(c2ccc(/C=C3\CNC/C(=C\c4ccc(N5CCN(C)CC5)cc4)C3=O)cc2)CC1 | Active

test system: not listed separately; experiment: Inhibition of self-mediated amyloid beta (1 to 42) aggregation after 48 hrs by thioflavin T fluorescence assay
Method in brief: (§4)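 Aβ1–42 (final 20 µM) incubated in 10 mM phosphate pH 7.4 at 37 °C for 48 h with or without compound (2, 5, 10, 20, 50 µM). Samples diluted into 50 mM glycine–NaOH pH 8.5 with 5 µM ThT, read at ex 450/em 485 nm. Inhibition % = (1 − IFi/IFc) × 100; mean ± SD from at least two independent measurements.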

Compound | IC50 [µM]
CN1CCN(c2ccc(/C=C/c3cccc(/C=C/c4ccc(N5CCN(C)CC5)cc4)c3)cc2)CC1 | > 50
CN1CCN(c2ccc(/C=C3\CN(C)C/C(=C\c4ccc(N5CCN(C)CC5)cc4)C3=O)cc2)CC1 | 17.6
CN1CCN(c2ccc(/C=C/c3cccc(/C=C/c4ccc(N5CCN(C)CC5)cc4)n3)cc2)CC1 | > 50
CN1CCN(c2ccc(/C=C/C(=O)CC(=O)/C=C/c3ccc(N4CCN(C)CC4)cc3)cc2)CC1 | 9.2
COc1cc(/C=C/C(=O)CC(=O)/C=C/c2ccc(O)c(OC)c2)ccc1O [CURCUMIN] | 12.1
CN1CCN(c2ccc(/C=C3\CCC/C(=C\c4ccc(N5CCN(C)CC5)cc4)C3=O)cc2)CC1 | 6
CN1CCN(c2ccc(/C=C3\CNC/C(=C\c4ccc(N5CCN(C)CC5)cc4)C3=O)cc2)CC1 | 2.5
O=C1/C(=C/c2ccc(N3CCCCC3)cc2)CNC/C1=C\c1ccc(N2CCCCC2)cc1 | 17.2
CN1CCN(c2ccc(/C=C/C(=O)c3ccc(C(=O)/C=C/c4ccc(N5CCN(C)CC5)cc4)cc3)cc2)CC1 | > 50
CN1CCN(c2ccc(/C=C/C(=O)/C=C/c3ccc(N4CCN(C)CC4)cc3)cc2)CC1 | 21.5
CN1CCN(c2ccc(/C=C/C(=O)c3cccc(C(=O)/C=C/c4ccc(N5CCN(C)CC5)cc4)c3)cc2)CC1 | 37.8
CN1CCN(c2ccc(/C=C3\CC/C(=C\c4ccc(N5CCN(C)CC5)cc4)C3=O)cc2)CC1 | 12.6

test system: not listed separately; experiment: Metal chelating activity of the compound assessed as formation of copper complex at 20 uM by UV-vis spectrometry; assay type: functional
Method in brief: (§5)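 UV spectra recorded for 20 µM compound alone or with 20 µM ZnSO4, CuSO4 or FeSO4.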

Compound | Activity
CN1CCN(c2ccc(/C=C3\CNC/C(=C\c4ccc(N5CCN(C)CC5)cc4)C3=O)cc2)CC1 | Active

test system: not listed separately; experiment: Inhibition of copper-induced amyloid beta (1 to 42) aggregation in HEPES buffer at pH 6.6 after 45 mins by thioflavin T fluorescence assay
Method in brief: (§6)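 Aβ1–42 (20 µM) co-incubated with 40 µM Cu2+ or Fe2+ (HEPES pH 6.6) or Zn2+ (HEPES pH 7.4), with 150 µM NaCl, with or without 40 µM compound or clioquinol, at 37 °C for 45 min. Samples diluted into 50 mM glycine–NaOH pH 8.5 with 5 µM ThT; fluorescence read at ex 450/em 485 nm.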

Compound | inhibition
Oc1c(I)cc(Cl)c2cccnc12 | Active
CN1CCN(c2ccc(/C=C3\CNC/C(=C\c4ccc(N5CCN(C)CC5)cc4)C3=O)cc2)CC1 | Active

test system: not listed separately; experiment: Metal chelating activity of the compound assessed as formation of iron complex at 20 uM by UV-vis spectrometry; assay type: functional; method in brief: as §5

Compound | Activity
CN1CCN(c2ccc(/C=C3\CNC/C(=C\c4ccc(N5CCN(C)CC5)cc4)C3=O)cc2)CC1 | Active

test system: not listed separately; experiment: Antioxidant activity assessed as trolox equivalent of APPH-induced radical scavenging activity at 0.625 to 2.5 uM by ORAC fluorescence assay; assay type: functional
Method in brief: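 AAPH (40 mM) peroxyl-radical decay of fluorescein (140 nM working solution) in 75 mM potassium phosphate pH 7.4; compounds from DMSO stocks tested at final 2.5, 1.25 and 0.625 µM. Each mixture in four replicates, at least four independent runs. Curves normalized to blank, net AUC computed, values expressed as Trolox equivalents from a Trolox standard curve.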

Compound | Ratio
CN1CCN(c2ccc(/C=C/c3cccc(/C=C/c4ccc(N5CCN(C)CC5)cc4)c3)cc2)CC1 | 1.2
CN1CCN(c2ccc(/C=C3\CN(C)C/C(=C\c4ccc(N5CCN(C)CC5)cc4)C3=O)cc2)CC1 | 4.7
CN1CCN(c2ccc(/C=C/c3cccc(/C=C/c4ccc(N5CCN(C)CC5)cc4)n3)cc2)CC1 | 1.1
CN1CCN(c2ccc(/C=C/C(=O)CC(=O)/C=C/c3ccc(N4CCN(C)CC4)cc3)cc2)CC1 | 1.9
COc1cc(/C=C/C(=O)CC(=O)/C=C/c2ccc(O)c(OC)c2)ccc1O [CURCUMIN] | 2.5
CN1CCN(c2ccc(/C=C3\CCC/C(=C\c4ccc(N5CCN(C)CC5)cc4)C3=O)cc2)CC1 | 2.6
CN1CCN(c2ccc(/C=C3\CNC/C(=C\c4ccc(N5CCN(C)CC5)cc4)C3=O)cc2)CC1 | 5.8
O=C1/C(=C/c2ccc(N3CCCCC3)cc2)CNC/C1=C\c1ccc(N2CCCCC2)cc1 | 2.4
CN1CCN(c2ccc(/C=C/C(=O)c3ccc(C(=O)/C=C/c4ccc(N5CCN(C)CC5)cc4)cc3)cc2)CC1 | 1.1
CN1CCN(c2ccc(/C=C/C(=O)/C=C/c3ccc(N4CCN(C)CC4)cc3)cc2)CC1 | 3.2
CN1CCN(c2ccc(/C=C/C(=O)c3cccc(C(=O)/C=C/c4ccc(N5CCN(C)CC5)cc4)c3)cc2)CC1 | 1.3
CN1CCN(c2ccc(/C=C3\CC/C(=C\c4ccc(N5CCN(C)CC5)cc4)C3=O)cc2)CC1 | 1.7

test system: not listed separately; experiment: Inhibition of self-mediated amyloid beta (1 to 42) aggregation at 50 uM after 48 hrs by thioflavin T fluorescence assay relative to control; method in brief: as §4

Compound | inhibition [%]
CN1CCN(c2ccc(/C=C/c3cccc(/C=C/c4ccc(N5CCN(C)CC5)cc4)c3)cc2)CC1 | 42.1
CN1CCN(c2ccc(/C=C3\CN(C)C/C(=C\c4ccc(N5CCN(C)CC5)cc4)C3=O)cc2)CC1 | 65.1
CN1CCN(c2ccc(/C=C/c3cccc(/C=C/c4ccc(N5CCN(C)CC5)cc4)n3)cc2)CC1 | 24
CN1CCN(c2ccc(/C=C/C(=O)CC(=O)/C=C/c3ccc(N4CCN(C)CC4)cc3)cc2)CC1 | 77.8
COc1cc(/C=C/C(=O)CC(=O)/C=C/c2ccc(O)c(OC)c2)ccc1O [CURCUMIN] | 71.3
CN1CCN(c2ccc(/C=C3\CCC/C(=C\c4ccc(N5CCN(C)CC5)cc4)C3=O)cc2)CC1 | 73.1
CN1CCN(c2ccc(/C=C3\CNC/C(=C\c4ccc(N5CCN(C)CC5)cc4)C3=O)cc2)CC1 | 90.2
O=C1/C(=C/c2ccc(N3CCCCC3)cc2)CNC/C1=C\c1ccc(N2CCCCC2)cc1 | 64.5
CN1CCN(c2ccc(/C=C/C(=O)c3ccc(C(=O)/C=C/c4ccc(N5CCN(C)CC5)cc4)cc3)cc2)CC1 | 35.8
CN1CCN(c2ccc(/C=C/C(=O)/C=C/c3ccc(N4CCN(C)CC4)cc3)cc2)CC1 | 68.6
CN1CCN(c2ccc(/C=C/C(=O)c3cccc(C(=O)/C=C/c4ccc(N5CCN(C)CC5)cc4)c3)cc2)CC1 | 52.8
CN1CCN(c2ccc(/C=C3\CC/C(=C\c4ccc(N5CCN(C)CC5)cc4)C3=O)cc2)CC1 | 67.2

test system: not listed separately; experiment: Inhibition of amyloid beta (1 to 42) fibril formation assessed as few short fibrils and many breakage points in fibrils at 20 to 40 uM after 32 hrs by transmission electron microscopic analysis; method in brief: as §3

Compound | inhibition
CN1CCN(c2ccc(/C=C3\CNC/C(=C\c4ccc(N5CCN(C)CC5)cc4)C3=O)cc2)CC1 | Active

test system: not listed separately; experiment: Inhibition of iron-induced amyloid beta (1 to 42) aggregation in HEPES buffer at pH 6.6 after 45 mins by thioflavin T fluorescence assay; method in brief: as §6

Compound | inhibition
Oc1c(I)cc(Cl)c2cccnc12 | Active
CN1CCN(c2ccc(/C=C3\CNC/C(=C\c4ccc(N5CCN(C)CC5)cc4)C3=O)cc2)CC1 | Active

test system: not listed separately; experiment: Inhibition of zinc-induced amyloid beta (1 to 42) aggregation in HEPES buffer at pH 7.4 after 45 mins by thioflavin T fluorescence assay; method in brief: as §6

Compound | inhibition
CN1CCN(c2ccc(/C=C3\CNC/C(=C\c4ccc(N5CCN(C)CC5)cc4)C3=O)cc2)CC1 | Active

test system: not listed separately; experiment: Metal chelating activity of the compound assessed as formation of zinc complex at 20 uM by UV-vis spectrometry; assay type: functional; method in brief: as §5

Compound | Activity
CN1CCN(c2ccc(/C=C3\CNC/C(=C\c4ccc(N5CCN(C)CC5)cc4)C3=O)cc2)CC1 | inactive

test system: SH-SY5Y; experiment: Cytotoxicity against human SH-SY5Y cells assessed as cell viability at 2.5 uM; assay type: cell-based
Method in brief: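 SH-SY5Y cells seeded at 3 × 10^4 per well, 24 h later exposed to 2.5 µM compound (final 0.05% DMSO) or vehicle for 24 h, then assessed for markers of cell death.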

Compound | Activity
CN1CCN(c2ccc(/C=C/c3cccc(/C=C/c4ccc(N5CCN(C)CC5)cc4)c3)cc2)CC1 | Non-toxic
CN1CCN(c2ccc(/C=C3\CN(C)C/C(=C\c4ccc(N5CCN(C)CC5)cc4)C3=O)cc2)CC1 | Non-toxic
CN1CCN(c2ccc(/C=C/c3cccc(/C=C/c4ccc(N5CCN(C)CC5)cc4)n3)cc2)CC1 | Non-toxic
CN1CCN(c2ccc(/C=C/C(=O)CC(=O)/C=C/c3ccc(N4CCN(C)CC4)cc3)cc2)CC1 | Non-toxic
CN1CCN(c2ccc(/C=C3\CCC/C(=C\c4ccc(N5CCN(C)CC5)cc4)C3=O)cc2)CC1 | Non-toxic
CN1CCN(c2ccc(/C=C3\CNC/C(=C\c4ccc(N5CCN(C)CC5)cc4)C3=O)cc2)CC1 | Non-toxic
O=C1/C(=C/c2ccc(N3CCCCC3)cc2)CNC/C1=C\c1ccc(N2CCCCC2)cc1 | Non-toxic
CN1CCN(c2ccc(/C=C/C(=O)c3ccc(C(=O)/C=C/c4ccc(N5CCN(C)CC5)cc4)cc3)cc2)CC1 | Non-toxic
CN1CCN(c2ccc(/C=C/C(=O)/C=C/c3ccc(N4CCN(C)CC4)cc3)cc2)CC1 | Non-toxic
CN1CCN(c2ccc(/C=C/C(=O)c3cccc(C(=O)/C=C/c4ccc(N5CCN(C)CC5)cc4)c3)cc2)CC1 | Non-toxic
CN1CCN(c2ccc(/C=C3\CC/C(=C\c4ccc(N5CCN(C)CC5)cc4)C3=O)cc2)CC1 | Non-toxic
